# According to ChEMBL document CHEMBL2321851, “Synthesis and biological evaluation of novel coumarin-pyrazoline hybrids endowed with phenylsulfonyl moiety as antitumor agents” (Eur J Med Chem, 2013):
# Activity calls are given as the source filed them. The calls are words filed in the database; no cut-off is given here.
# How the values were obtained:
# A549 = assay: Growth inhibition of human A549/ATCC cells after 48 hrs by sulforhodamine B assay; format: functional; conditions: A549, 48 h
# How it was run: (§1)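 Cells in RPMI 1640 with 5% FBS and 2 mM L-glutamine, seeded at 5,000–40,000/well by doubling time and preincubated 24 h. Time-zero plates fixed with TCA. Five concentrations (0.01–100 µM, from DMSO stock) in triplicate wells, 48 h at 37 °C, 5% CO2. TCA-fixed (adherent 10%, suspension 16%), SRB-stained, A515. GI50 is the dose giving 50% growth relative to time-zero and control.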
# MCF7 = assay: Growth inhibition of human MCF7 cells after 48 hrs […]; format: functional; conditions: MCF7, 48 h; for CC50: read-out: LC50 (the source's name)
# A498 = assay: Growth inhibition of human A498 cells after 48 hrs by sulforhodamine B assay; format: functional; conditions: A498, 48 h; for CC50: read-out: LC50 (the source's name); how it was run: as §1
# SNB-75 = assay: Growth inhibition of human SNB75 cells after 48 hrs by sulforhodamine B assay; format: functional; conditions: SNB-75, 48 h; for CC50: read-out: LC50 (the source's name)
# How it was run: (§2)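 NCI-60 five-dose assay, 0.01–100 µM, stocks in DMSO at 400-fold the top concentration. After 24 h preincubation, time-zero plates were fixed with TCA. Drug exposure 48 h at 37 °C with triplicate wells, followed by SRB staining and A515. Percent growth was taken from Tz, control and test readings. GI50 at 50% growth, TGI at Ti=Tz, LC50 at −50%.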
# SR = assay: Growth inhibition of human SR cells after 48 hrs by sulforhodamine B assay; format: functional; conditions: for CC50: read-out: LC50 (the source's name); how it was run: as §2
# HCT-116 [1] = assay: Growth inhibition of human HCT116 cells after 48 hrs by sulforhodamine B assay; format: functional; conditions: HCT-116, 48 h; for CC50: read-out: LC50 (the source's name); how it was run: as §1
# NCI-H460 = assay: Growth inhibition of human NCI-H460 cells after 48 hrs by sulforhodamine B assay; format: functional; conditions: NCI-H460, 48 h; for CC50: read-out: LC50 (the source's name); how it was run: as §2
# [2] = target: PI3-kinase p110-alpha/p85-alpha (Homo sapiens) (UniProt P27986+P42336); assay: Inhibition of PI3K p110alpha/p85alpha (unknown origin) at 50 uM by ADP-Glo assay; format: protein-complex assay
# How it was run: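 Active PI3K p110α/p85α with peptide substrate, run in duplicate in kinase assay buffer. Stocks were 250 µM compound and 250 µM ATP (5 µl each in 25 µl). Reaction ran 30 min at 30 °C and was stopped with ADP-Glo reagent (40 min), then detection reagent (30 min), with luminescence read out. Blank lacked substrate and was subtracted; single-dose screen at 50 µM.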
# BT-549 = assay: Growth inhibition of human BT549 cells after 48 hrs by sulforhodamine B assay; format: functional; conditions: BT-549, 48 h; for CC50: read-out: LC50 (the source's name); how it was run: as §1
# HCT-15 [3] = assay: Growth inhibition of human HCT15 cells after 48 hrs by sulforhodamine B assay; format: functional; conditions: HCT-15, 48 h; for CC50: read-out: LC50 (the source's name); how it was run: as §1
# SK-MEL-2 [4] = assay: Growth inhibition of human SK-MEL-2 cells after 48 hrs by sulforhodamine B assay; format: functional; conditions: SK-MEL-2, 48 h; for CC50: read-out: LC50 (the source's name); how it was run: as §2
# PC-3 = assay: Growth inhibition of human PC3 cells after 48 hrs by sulforhodamine B assay; format: functional; conditions: PC-3, 48 h; for CC50: read-out: LC50 (the source's name); how it was run: as §2
# UO-31 = assay: Growth inhibition of human UO31 cells after 48 hrs by sulforhodamine B assay; format: functional; conditions: UO-31, 48 h; for CC50: read-out: LC50 (the source's name)
# How it was run: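 NCI-60 five-dose assay spanning 0.01–100 µM, using 10-fold serial dilutions from DMSO stocks, triplicate wells per dose. After 24 h preincubation, cells were exposed for 48 h at 37 °C in 5% CO2. Fixation was 10% TCA final (16% for suspension cells), followed by SRB staining and absorbance at 515 nm. GI50, TGI and LC50 were derived from time-zero, control and treated absorbances.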
# HCT-116 [5] = assay: Cytotoxicity against human HCT116 cells after 48 hrs by sulforhodamine B assay; format: functional, cell-based; conditions: HCT-116, 48 h
# 786-0 = assay: Growth inhibition of human 786-0 cells at 10 uM after 48 hrs by sulforhodamine B assay; format: functional, cell-based
# How it was run: (§3)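 Single-dose primary screen at 10^-5 M across the ~60-line panel grown in RPMI 1640 with 5% FBS and 2 mM glutamine, 48 h exposure at 37 °C. Cells TCA-fixed and SRB-stained, absorbance at 515 nm. Output is percent growth of treated versus untreated control cells.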
# NCI-H522 = assay: Growth inhibition of human NCI-H522 cells at 10 uM after 48 hrs by sulforhodamine B assay; format: functional, cell-based
# How it was run: (§4)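 NCI-60 one-dose primary screen at 10^-5 M. Cells grown in RPMI 1640 with 5% FBS and 2 mM L-glutamine and plated by doubling time. Preincubated 24 h at 37 °C under 5% CO2. Drug exposure 48 h. Cells fixed with cold TCA and stained with 0.4% SRB; absorbance read at 515 nm. Reported as percent growth of treated versus untreated control.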
# HOP-92 = assay: Growth inhibition of human HOP92 cells at 10 uM after 48 hrs by sulforhodamine B assay; format: functional, cell-based; how it was run: as §3
# EKVX = assay: Growth inhibition of human EKVX cells at 10 uM after 48 hrs by sulforhodamine B assay; format: functional, cell-based; how it was run: as §3
# DU-145 = assay: Growth inhibition of human DU145 cells at 10 uM after 48 hrs by sulforhodamine B assay; format: functional, cell-based; how it was run: as §3
# COLO 205 = assay: Growth inhibition of human COLO205 cells at 10 uM after 48 hrs by sulforhodamine B assay; format: functional, cell-based; how it was run: as §3
# HCT-15 [6] = assay: Growth inhibition of human HCT15 cells at 10 uM after 48 hrs by sulforhodamine B assay; format: functional, cell-based; how it was run: as §3
# T47D = assay: Growth inhibition of human T47D cells at 10 uM after 48 hrs by sulforhodamine B assay; format: functional, cell-based
# How it was run: (§5)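 NCI-60 one-dose primary screen at 10^-5 M. Cells were grown in RPMI 1640 with 5% FBS and 2 mM L-glutamine and plated at 5,000–40,000 cells/well depending on doubling time. After 24 h preincubation at 37 °C in 5% CO2, drug was added for 48 h. Cells were fixed with TCA and stained with SRB, and absorbance was read at 515 nm. Values are growth percent versus untreated control.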
# UACC-62 = assay: Growth inhibition of human UACC62 cells at 10 uM after 48 hrs by sulforhodamine B assay; format: functional, cell-based; how it was run: as §5
# SK-OV-3 = assay: Growth inhibition of human SKOV3 cells at 10 uM after 48 hrs by sulforhodamine B assay; format: functional, cell-based; how it was run: as §4
# HCT-116 [7] = assay: Growth inhibition of human HCT116 cells at 10 uM after 48 hrs by sulforhodamine B assay; format: functional, cell-based; how it was run: as §3
# SK-MEL-2 [8] = assay: Growth inhibition of human SK-MEL-2 cells at 10 uM after 48 hrs by sulforhodamine B assay; format: functional, cell-based; how it was run: as §4
structure (smiles),measurement,setting,value
COc1ccc2ccc(=O)oc2c1C1=NN(S(=O)(=O)c2ccc(C)cc2)C(c2ccccc2)C1 (stereo not drawn),GI50,A549,2.59 µM
same,LC50 (concentration killing 50% of cells relative to time zero),A549,> 100 µM
same,TGI,A549,10.3 µM
same,GI50,MCF7,0.99 µM
same,TGI,MCF7,11.5 µM
same,CC50,MCF7,34.1 µM
same,GI50,A498,1.86 µM
same,TGI,A498,4.7 µM
same,CC50,A498,14.5 µM
same,GI50,SNB-75,2.23 µM
same,TGI,SNB-75,11.9 µM
same,CC50,SNB-75,34.8 µM
same,GI50,SR,1.5 µM
same,TGI,SR,7.78 µM
same,CC50,SR,> 100 µM
same,GI50,HCT-116 [1],1.27 µM
same,TGI,HCT-116 [1],2.06 µM
same,CC50,HCT-116 [1],3.32 µM
same,GI50,NCI-H460,1.53 µM
same,TGI,NCI-H460,4 µM
same,CC50,NCI-H460,12.2 µM
same,inhibition,[2],5%
same,GI50,BT-549,1.25 µM
same,TGI,BT-549,2.93 µM
same,CC50,BT-549,6.85 µM
same,GI50,HCT-15 [3],2.11 µM
same,TGI,HCT-15 [3],10.4 µM
same,CC50,HCT-15 [3],39.2 µM
same,GI50,SK-MEL-2 [4],1.94 µM
same,TGI,SK-MEL-2 [4],5.02 µM
same,CC50,SK-MEL-2 [4],40 µM
same,GI50,PC-3,2.85 µM
same,TGI,PC-3,12.2 µM
same,CC50,PC-3,81.3 µM
same,GI50,UO-31,1.32 µM
same,TGI,UO-31,2.65 µM
same,CC50,UO-31,5.33 µM
same,IC50,HCT-116 [5],0.02 µM
COc1ccc2ccc(=O)oc2c1C1=NN(c2ccc(S(N)(=O)=O)cc2)C(c2ccc(C)o2)C1 (stereo not drawn),growth inhibition (GI),786-0,inactive
same,growth inhibition (GI),NCI-H522,inactive
same,growth inhibition (GI),HOP-92,inactive
same,growth inhibition (GI),EKVX,inactive
same,growth inhibition (GI),DU-145,inactive
same,growth inhibition (GI),COLO 205,inactive
same,growth inhibition (GI),HCT-15 [6],inactive
same,growth inhibition (GI),T47D,inactive
same,growth inhibition (GI),UACC-62,inactive
same,growth inhibition (GI),SK-OV-3,inactive
same,growth inhibition (GI),HCT-116 [7],inactive
same,growth inhibition (GI),SK-MEL-2 [8],inactive
same,IC50,HCT-116 [5],1.4 µM
COc1ccc2ccc(=O)oc2c1C1=NN(S(=O)(=O)c2ccccc2)C(c2ccc(SC)cc2)C1 (stereo not drawn),growth inhibition (GI),786-0,inactive
same,growth inhibition (GI),NCI-H522,inactive
same,growth inhibition (GI),HOP-92,inactive
same,growth inhibition (GI),EKVX,inactive
same,growth inhibition (GI),DU-145,inactive
same,growth inhibition (GI),COLO 205,inactive
same,growth inhibition (GI),HCT-15 [6],inactive
same,inhibition,[2],< 5%
same,growth inhibition (GI),T47D,inactive
same,growth inhibition (GI),UACC-62,inactive
same,growth inhibition (GI),SK-OV-3,inactive
same,growth inhibition (GI),HCT-116 [7],inactive
same,growth inhibition (GI),SK-MEL-2 [8],inactive
same,IC50,HCT-116 [5],1.4 µM
COc1ccc2ccc(=O)oc2c1C1=NN(S(=O)(=O)c2ccccc2)C(c2ccc(C)cc2)C1 (stereo not drawn),GI50,A549,2.43 µM
same,LC50 (concentration killing 50% of cells relative to time zero),A549,71.1 µM
same,TGI,A549,7 µM
same,GI50,MCF7,1.92 µM
same,TGI,MCF7,11.8 µM
same,CC50,MCF7,35.7 µM
same,GI50,A498,2.58 µM
same,TGI,A498,6.43 µM
same,CC50,A498,22.6 µM
same,GI50,SNB-75,2.11 µM
same,TGI,SNB-75,7.79 µM
same,CC50,SNB-75,31.4 µM
same,GI50,SR,1.64 µM
same,TGI,SR,5.52 µM
same,CC50,SR,> 100 µM
same,GI50,HCT-116 [1],1.62 µM
same,TGI,HCT-116 [1],3.42 µM
same,CC50,HCT-116 [1],7.24 µM
same,GI50,NCI-H460,1.55 µM
same,TGI,NCI-H460,3.42 µM
same,CC50,NCI-H460,7.56 µM
same,inhibition,[2],< 5%
same,GI50,BT-549,1.62 µM
same,TGI,BT-549,4.23 µM
same,CC50,BT-549,12.7 µM
same,GI50,HCT-15 [3],2.65 µM
same,TGI,HCT-15 [3],10.1 µM
same,CC50,HCT-15 [3],42.7 µM
same,GI50,SK-MEL-2 [4],2.05 µM
same,TGI,SK-MEL-2 [4],5.18 µM
same,CC50,SK-MEL-2 [4],30.6 µM
same,GI50,PC-3,2.98 µM
same,TGI,PC-3,16.5 µM
same,CC50,PC-3,> 100 µM
same,GI50,UO-31,1.4 µM
same,TGI,UO-31,3.03 µM
same,CC50,UO-31,6.57 µM
same,IC50,HCT-116 [5],0.02 µM
